As usually defined, the IC50 is the point on the concentration scale where inhibition reaches its midpoint. For orientation: EC50 means the concentration needed to bring the measured effect to its halfway point.

The species entered for test [1] is Homo sapiens. Kind of test: Concentration required to kill 50% of PBMCs. In kind it is functional, organism-based. The essentials:
(§1)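 Uninfected PHA-stimulated PBMCs or CEM cells plated at 2.5 × 10^5 cells/well with diluted drug. Incubated 6 days at 37 °C, 10% CO2. XTT/PMS added and incubated 4 h at 37 °C. Absorbance read at 450 nm, 630 nm reference.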

The species entered for test [2] is Homo sapiens. Put plainly: Effective concentration of required to inhibit the replication of HIV-1 BY 50% in PMBCs from donor 2. In kind it is functional, organism-based.
The species named for test [3] is Homo sapiens. Put plainly: Effective concentration of required to inhibit the replication of HIV-1 BY 50% in PMBCs from donor 1. The format is functional, organism-based.
The test system of test [4] is CCRF-CEM. Kind of test: Concentration required to kill 50% of CEM cells. In kind it is functional, cell-based. Conditions: Homo sapiens. The essentials:
as §1

The species entered for test [5] is Homo sapiens. Put plainly: Effective concentration required to inhibit the replication of HIV-1 by 50% in PMBCs in the absence of thymidine. The format is functional, organism-based.
Test [6] has as its system Human immunodeficiency virus 1. Kind of test: Concentration required to inhibit HIV-1 replication by 50% in activated PBMCs.
Test [7] deals with Human immunodeficiency virus 1. Kind of test: Concentration required to inhibit the production of proviral DNA in unactivated PBMCs.
The species named for test [8] is Homo sapiens. Put plainly: Effective concentration required to inhibit the replication of HIV-1 by 50% in PMBCs in the presence of thymidine. The format is functional, organism-based.
For test [9], the species on record is Homo sapiens. Put plainly: Effective concentration required to inhibit the replication of HIV-1 by 50% in PMBCs from donor 2. In kind it is functional, organism-based.
The species entered for test [10] is Homo sapiens. Kind of test: Effective concentration required to inhibit the replication of HIV-1 by 50% in PMBCs from donor 1. In kind it is functional, organism-based.
The species entered for test [11] is Homo sapiens. Kind of test: Effective concentration required to inhibit the replication of HIV-1 with no pretreatment of activated PBMCs. In kind it is functional, organism-based. The method in brief: (§2)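 Uninfected PHA-stimulated PBMCs (2.5 × 10^5 cells/mL) given compound in ddH2O in triplicate for 2 h at 37 °C, then LAI/HIV-1 (5000 DPM/10^6 cells) added. In parallel cultures, cells were infected 3 h first and then treated. After 6 days at 37 °C, supernatant RT activity measured.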

Test [12] is filed under the species Homo sapiens. Put plainly: Effective concentration required to inhibit the replication of HIV-1 with 2 hr pretreatment of activated PBMCs. In kind it is functional, organism-based. The method in brief:
as §2

Test [13] is described as follows: Inhibition of AZT-MP production by cell free extracts of CEM cells. In kind it is functional, Homo sapiens, CCRF-CEM. Also noted: unit not given here. The essentials:
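CEM cells (1.5 × 10^8) sonicated in 1 mL 20 mM Tris-HCl, 500 mM NaCl, pH 7.5. Lysate incubated with phosphoramidate and carbamate, each added from 10 mM stock, for 45 min at 37 °C, then stopped with methanol. AZT-MP quantified by RP-HPLC-RIA against a no-carbamate control. Mean of two experiments.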

Test [14] concerns CCRF-CEM. Kind of test: Effective concentration to inhibit HIV-1 replication by 50% in CEM cells. The format is functional, cell-based. Particulars: Homo sapiens. The essentials: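 PHA-stimulated CEM cells infected 3 h at 37 °C with LAI/HIV-1 (10 000 DPM RT activity/10^6 cells), then washed. Resuspended at 2.5 × 10^5 cells/mL in medium with 10 U/mL IL-2. Drugs in ddH2O added to duplicate or triplicate cultures. Held 6 days at 37 °C; supernatant p24 measured by ELISA.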

The species entered for test [15] is Homo sapiens. Kind of test: Effective concentration to inhibit HIV-1 replication by 50% in PMBCs cells from donor 2. In kind it is functional, cell-based. The essentials: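 Ficoll-isolated human PBMCs, PHA-stimulated, grown in RPMI 1640 with 10% heat-inactivated FBS, penicillin/streptomycin and IL-2 (10 U/mL) at 37 °C. Cells were infected with LAI/HIV-1, and compounds in ddH2O were added to duplicate or triplicate cultures. After 6 days, supernatant viral RT activity was measured.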

Test [16] is filed under the species Homo sapiens. Put plainly: (§3) Intracellular of AZT-TP concentrations in LAI/HIV-1 infected PMBCs was determined at a conc of 10 uM). The format is functional, organism-based. The essentials: (§4)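 PHA-stimulated, LAI/HIV-1-infected PBMCs (donor 2) at 10^6 cells/mL, triplicate, given 10 µM compound ± 50 µM thymidine for 18 h at 37 °C. Cells washed, extracted in 60% methanol overnight at −20 °C, dried and reconstituted. AZT-TP quantified by inhibition of recombinant HIV-1 RT (poly(rA)-oligo(dT), 3H-TTP, 2 h at 37 °C) relative to AZT-TP standards; pmol/10^6 cells.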

For test [17], the species on record is Homo sapiens. Described as §3. The format is functional, organism-based. The method in brief:
as §4
The source holds these as a separate data set.

For test [18], the species on record is Homo sapiens. Put plainly: Concentration required to kill 50% of PBMCs cells. The format is functional, cell-based. Particulars: PBMC. The essentials:
as §1

The next test deals with U1. Kind of test: Antiviral activity was determined in chronically infected U1 cell line with HIV-1. In kind it is functional, cell-based. Particulars: Homo sapiens. The method in brief: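 HIV-1 chronically infected U1 cells (1.5 × 10^5 cells/well) in RPMI 1640 with 10% FBS and 10 ng/mL TNF-α. Compound in ddH2O added to duplicate cultures. Incubated 48 h at 37 °C, 5% CO2. Supernatant p24gag measured by ELISA; XTT assay run on the remaining culture.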

The species named for test [19] is Homo sapiens. Kind of test: Effective concentration to inhibit HIV-1 replication by 50% in PMBCs cells from donor 1. The format is functional, cell-based.

Turning to `COC(=O)[C@H](CC(C)C)NP(=O)(O)OC[C@H]1O[C@@H](n2cc(C)c(=O)[nH]c2=O)C[C@@H]1N=[N+]=[N-]`, the 50% inhibitory concentration (IC50) in the test filed under Homo sapiens [1] and with CCRF-CEM [4] was > 100000 nM in each case. Also, the EC50 was found to be 1000 nM in the test filed under Homo sapiens [2] and 1300 nM in the test listed under Homo sapiens [3].
With `COC(=O)[C@@H](NP(=O)(O)OC[C@H]1O[C@@H](n2cc(C)c(=O)[nH]c2=O)C[C@@H]1N=[N+]=[N-])C(C)C`, the IC50 in the test filed under Homo sapiens [1] and in the test on CCRF-CEM [4] was > 100000 nM in each case. Further, the EC50 in the test filed under Homo sapiens [5] amounted to 350 nM; in [6], 350 nM; in the test filed under Homo sapiens [8] it was 30000 nM; in the test filed under Homo sapiens [9], 900 nM; in the test listed under Homo sapiens [10] it was 1300 nM. In addition, in [7], the IC100 was found to be 0.1 µM.
With `COC(=O)[C@H](Cc1c[nH]c2ccccc12)NP(=O)(O)OC[C@H]1O[C@@H](n2cc(C)c(=O)[nH]c2=O)C[C@@H]1N=[N+]=[N-]`, the 50% effective concentration (EC50) in the test filed under Homo sapiens [11] was 350 nM; in the test filed under Homo sapiens [5], 350 nM; in the test filed under Homo sapiens [12], < 10 nM; with CCRF-CEM [14] it was 4 nM; in test [6], 350 nM; in the test filed under Homo sapiens [8] it was 30000 nM. Besides, the 50% effective concentration (EC50) is 350 nM in the test listed under Homo sapiens [15], 40000 nM with U1 and 2000 nM in the test listed under Homo sapiens [19]. The Activity in test [13] is given as 6.39. Besides, in test [7], the IC100 worked out at 0.1 µM. The figures for the Concentration (pM (10e6*cells)-1) in the test listed under Homo sapiens [16] and in the test listed under Homo sapiens [17] were 0.01 and 0.22, respectively. Besides, the concentration for half-maximal inhibition (IC50) in the test filed under Homo sapiens [18] and in the test on CCRF-CEM [4] was > 100000 nM each time.
For `COC(=O)[C@@H](Cc1c[nH]c2ccccc12)NP(=O)(O)OC[C@H]1O[C@@H](n2cc(C)c(=O)[nH]c2=O)C[C@@H]1N=[N+]=[N-]`, the IC50 in the test filed under Homo sapiens [1] and with CCRF-CEM [4] was > 100000 nM throughout. Moreover, the EC50 in the test filed under Homo sapiens [2] and in the test listed under Homo sapiens [3] was 1000 nM throughout.
For the compound `COC(=O)[C@@H](Cc1ccccc1)NP(=O)(O)OC[C@H]1O[C@@H](n2cc(C)c(=O)[nH]c2=O)C[C@@H]1N=[N+]=[N-]`, the IC50 in the test filed under Homo sapiens [1] and in the test with CCRF-CEM [4] was > 100000 nM throughout. Besides, the concentration for a half-maximal effect (EC50) is 80 nM in the test listed under Homo sapiens [2] and 89 nM in the test filed under Homo sapiens [3].
`CNC(=O)[C@@H](Cc1ccccc1)NP(=O)(O)OC[C@H]1O[C@@H](n2cc(C)c(=O)[nH]c2=O)C[C@@H]1N=[N+]=[N-]`: the concentration for half-maximal inhibition (IC50) in the test filed under Homo sapiens [1] and with CCRF-CEM [4] was > 100000 nM throughout. Moreover, the half-maximal effective concentration (EC50) in the test filed under Homo sapiens [2] came out at 100 nM; in the test filed under Homo sapiens [3], 900 nM.
For the compound `CNC(=O)[C@H](Cc1ccccc1)NP(=O)(O)OC[C@H]1O[C@@H](n2cc(C)c(=O)[nH]c2=O)C[C@@H]1N=[N+]=[N-]`, the 50% inhibitory concentration (IC50) in the test listed under Homo sapiens [1] and in the test on CCRF-CEM [4] was > 100000 nM each time. The EC50 was 250 nM in the test listed under Homo sapiens [2] and 180 nM in the test filed under Homo sapiens [3].
As for `CNC(=O)[C@H](Cc1c[nH]c2ccccc12)NP(=O)(O)OC[C@H]1O[C@@H](n2cc(C)c(=O)[nH]c2=O)C[C@@H]1N=[N+]=[N-]`, the concentration for half-maximal inhibition (IC50) in the test filed under Homo sapiens [1] and in the test on CCRF-CEM [4] was > 100000 nM in each case. The half-maximal effective concentration (EC50) turned out to be 1800 nM in the test filed under Homo sapiens [2] and 700 nM in the test filed under Homo sapiens [3].
As for `COC(=O)[C@H](Cc1ccccc1)NP(=O)(O)OC[C@H]1O[C@@H](n2cc(C)c(=O)[nH]c2=O)C[C@@H]1N=[N+]=[N-]`, the Concentration (pM (10e6*cells)-1) in the test listed under Homo sapiens [16] amounted to 0; in the test listed under Homo sapiens [17] it was 0.01.
